Measured values from ChEMBL document CHEMBL1250467, “Design, synthesis, and anticonvulsant activity of new N-Mannich bases derived from spirosuccinimides and spirohydantoins” (Bioorg Med Chem, 2010).
Active and inactive are the calls of the source. The rule behind the calls is not given here.

Assays:
Mus musculus [1] = assay: Anticonvulsant activity in ip dosed CF1 albino mouse assessed as dose required to protect against maximal electroshock-induced seizures after 0.5 hrs; format: functional
Outline: (§1)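 Male CF-1 mice; compounds suspended in 0.5% methylcellulose/water and injected ip at 30, 100 and 300 mg/kg. MES, scPTZ (pentylenetetrazole 85 mg/kg sc at the test time) and rotarod neurotoxicity were scored at 0.5 and 4 h. Value is the lowest dose active or toxic in half or more of the animals; signs such as ataxia or tremor were recorded.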

Mus musculus [2] = assay: Anticonvulsant activity in ip dosed CF1 albino mouse assessed as dose required to protect against maximal electroshock-induced seizures after 4 hrs; format: functional; outline: as §1
Mus musculus [3] = assay: Anticonvulsant activity in CF1 albino mouse assessed as protection against subcutaneous pentylenetetrazole-induced seizures at 300 mg/kg, ip after 0.5 hrs; format: functional, organism-based; set-up: dose 300 mg/kg; outline: as §1
Mus musculus [4] = assay: Anticonvulsant activity in CF1 albino mouse assessed as protection against subcutaneous pentylenetetrazole-induced seizures at 300 mg/kg, ip after 4 hrs; format: functional, organism-based; set-up: dose 300 mg/kg; outline: as §1
Mus musculus [5] = assay: Neurotoxicity in CF1 albino mouse at 300 mg/kg, ip after 0.5 hrs by rotarod test; format: toxicity, organism-based; set-up: dose 300 mg/kg, route intraperitoneal; conditions: in vivo; outline: as §1
Mus musculus [6] = assay: Neurotoxicity in CF1 albino mouse at 300 mg/kg, ip after 4 hrs by rotarod test; format: toxicity, organism-based; set-up: dose 300 mg/kg, route intraperitoneal; conditions: in vivo; outline: as §1
Mus musculus [7] = assay: Anticonvulsant activity in CF1 albino mouse assessed as protection against electrically-induced seizure at 100 mg/kg, ip after 0.25 hrs by 6Hz psychomotor seizure test; format: functional, organism-based; set-up: dose 100 mg/kg
Outline: (§2)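 Male CF-1 mice, compound suspended in 0.5% methylcellulose/water, given ip at 100 mg/kg; four mice per time point (0.25, 0.5, 1, 2, 4 h). Corneal stimulation with 0.2 ms monopolar rectangular pulses at 6 Hz for 3 s from a constant-current device, mice manually restrained. A mouse counted as protected if normal exploratory behaviour resumed within 10 s; motor impairment was noted alongside.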

Mus musculus [8] = assay: Anticonvulsant activity in CF1 albino mouse assessed as protection against electrically-induced seizure at 100 mg/kg, ip after 0.5 hrs by 6Hz psychomotor seizure test; format: functional, organism-based; set-up: dose 100 mg/kg; outline: as §2
Mus musculus [9] = assay: Anticonvulsant activity in CF1 albino mouse assessed as protection against electrically-induced seizure at 100 mg/kg, ip after 1 hr by 6Hz psychomotor seizure test; format: functional; conditions: route intraperitoneal; outline: as §2
Mus musculus [10] = assay: Anticonvulsant activity in CF1 albino mouse assessed as protection against electrically-induced seizure at 100 mg/kg, ip after 2 hrs by 6Hz psychomotor seizure test; format: functional, organism-based; set-up: dose 100 mg/kg; outline: as §2
Mus musculus [11] = assay: Anticonvulsant activity in CF1 albino mouse assessed as protection against electrically-induced seizure at 100 mg/kg, ip after 4 hrs by 6Hz psychomotor seizure test; format: functional; outline: as §2
Mus musculus [12] = assay: Neurotoxicity in ip dosed CF1 albino mouse assessed as dose required to cause toxicity after 0.5 hrs by rotarod test; format: organism-based; conditions: in vivo; outline: as §1
Mus musculus [13] = assay: Neurotoxicity in ip dosed CF1 albino mouse assessed as dose required to cause toxicity after 4 hrs by rotarod test; format: organism-based; conditions: in vivo; outline: as §1
Rattus norvegicus [14] = assay: Anticonvulsant activity in Sprague-Dawley rat assessed as protection against maximal electroshock-induced seizures at 30 mg/kg po after 0.25 hrs; format: functional
Outline: (§3)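 Male Sprague–Dawley rats, four per group, given 30 mg/kg orally as a 0.5% methylcellulose/water suspension. MES protection scored at 0.25, 0.5, 1, 2 and 4 h after dosing, motor impairment checked in parallel; data are the number of the four rats protected.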

Rattus norvegicus [15] = assay: Anticonvulsant activity in Sprague-Dawley rat assessed as protection against maximal electroshock-induced seizures at 30 mg/kg po after 0.5 hrs; format: functional; outline: as §3
Rattus norvegicus [16] = assay: Anticonvulsant activity in Sprague-Dawley rat assessed as protection against maximal electroshock-induced seizures at 30 mg/kg po after 1 hr; format: functional; outline: as §3
Rattus norvegicus [17] = assay: Anticonvulsant activity in Sprague-Dawley rat assessed as protection against maximal electroshock-induced seizures at 30 mg/kg po after 2 hrs; format: functional; outline: as §3
Rattus norvegicus [18] = assay: Anticonvulsant activity in Sprague-Dawley rat assessed as protection against maximal electroshock-induced seizures at 30 mg/kg po after 4 hrs; format: functional; outline: as §3
Rattus norvegicus [19] = assay: Anticonvulsant activity in po dosed Sprague-Dawley rat assessed as time required to peak protection against seizures; format: functional
Rattus norvegicus [20] = assay: Anticonvulsant activity in po dosed Sprague-Dawley rat assessed as protection against subcutaneous pentylenetetrazole-induced seizures; format: functional
Outline: (§4)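 Male Sprague–Dawley rats dosed orally (0.5% methylcellulose/water suspension), groups of eight, tested at the previously estimated time of peak effect. Doses varied until at least three points lay in the 10–90% range of protection (MES, scPTZ) or minimal rotarod neurotoxicity. ED50/TD50 with 95% confidence intervals came from regression; PI = TD50/ED50.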

[21] = Neurotoxicity in po dosed Sprague-Dawley rat by rotarod test; format: toxicity, organism-based; conditions: in vivo; outline: as §4
Rattus norvegicus [22] = organism: Rattus norvegicus; assay: Protection index, ratio of TD50 for Sprague-Dawley rat by rotarod test to ED50 for Sprague-Dawley rat by maximal electroshock test; format: functional; outline: as §4
[23] = Displacement of [3H]batrachotoxin from neurotoxin site 2 of voltage-gated sodium channel in rat forebrain tissue; conditions: read-out: IC50
Mus musculus [24] = assay: Anticonvulsant activity in CF1 albino mouse assessed as protection against maximal electroshock-induced seizures at 300 mg/kg, ip after 0.5 hrs; format: functional, organism-based; set-up: dose 300 mg/kg; outline: as §1
Mus musculus [25] = assay: Anticonvulsant activity in CF1 albino mouse assessed as protection against maximal electroshock-induced seizures at 300 mg/kg, ip after 4 hrs; format: functional, organism-based; set-up: dose 300 mg/kg; outline: as §1
Rattus norvegicus [26] = assay: Anticonvulsant activity in po dosed Sprague-Dawley rat assessed as protection against maximal electroshock-induced seizures; format: functional; outline: as §4
Mus musculus [27] = assay: Anticonvulsant activity in ip dosed CF1 albino mouse assessed as dose required to protect against subcutaneous pentylenetetrazole-induced seizures after 0.5 hrs; format: functional; outline: as §1
Mus musculus [28] = assay: Neurotoxicity in CF1 albino mouse assessed as unable to grasp rotarod at 300 mg/kg, ip after 4 hrs by rotarod test; format: toxicity, organism-based; set-up: dose 300 mg/kg, route intraperitoneal; conditions: in vivo; outline: as §1

O=C1CC2(CCc3ccccc3C2)C(=O)N1CN1CCN(Cc2ccccc2)CC1 (stereo not drawn)
Activity (Mus musculus [1]): 300 mg/kg | Activity (Mus musculus [2]): 300 mg/kg | Activity (Mus musculus [3]): inactive | Activity (Mus musculus [4]): inactive | Activity (Mus musculus [5]): Non-toxic | Activity (Mus musculus [6]): Non-toxic | Activity (Mus musculus [7]): inactive | Activity (Mus musculus [8]): inactive | Activity (Mus musculus [9]): 25% | Activity (Mus musculus [10]): inactive | Activity (Mus musculus [11]): inactive

O=C1NC(=O)C(c2ccccc2)(c2ccccc2)N1 [PHENYTOIN]
Activity (Mus musculus [12]): 100 mg/kg | Activity (Mus musculus [1]): 30 mg/kg | Activity (Mus musculus [2]): 30 mg/kg | Activity (Mus musculus [3]): inactive | Activity (Mus musculus [4]): inactive | Activity (Mus musculus [13]): 100 mg/kg | Activity (Rattus norvegicus [14]): 25% | Activity (Rattus norvegicus [15]): 100% | Activity (Rattus norvegicus [16]): 75% | Activity (Rattus norvegicus [17]): 75% | Activity (Rattus norvegicus [18]): 75% | Time (Rattus norvegicus [19]): 1 h | ED50 (Rattus norvegicus [20]): > 500 mg/kg | TD50 [21]: > 100 mg/kg | PI (Rattus norvegicus [22]): >3.6 | IC50 [23]: 40 µM

O=C1CC2(CCc3ccccc3C2)C(=O)N1CN1CCN(c2ccccc2)CC1 (stereo not drawn)
Activity (Mus musculus [12]): 100 mg/kg | Activity (Mus musculus [24]): inactive | Activity (Mus musculus [25]): inactive | Activity (Mus musculus [3]): inactive | Activity (Mus musculus [4]): inactive | Activity (Mus musculus [13]): 300 mg/kg

O=C1CC2(CCc3ccccc3C2)C(=O)N1CCN1CCN(c2cccc(C(F)(F)F)c2)CC1 (stereo not drawn)
ED50 (Rattus norvegicus [26]): 205 mg/kg | PI (Rattus norvegicus [22]): 1.95

O=C1NC2(CCc3ccccc3C2)C(=O)N1CN1CCN(c2cccc(Cl)c2)CC1 (stereo not drawn)
Activity (Mus musculus [12]): 30 mg/kg | Activity (Mus musculus [24]): inactive | Activity (Mus musculus [2]): 100 mg/kg | Activity (Mus musculus [3]): inactive | Activity (Mus musculus [4]): inactive | Activity (Mus musculus [13]): 30 mg/kg

O=C1NC2(CCc3ccccc3C2)C(=O)N1CN1CCN(c2cccc(C(F)(F)F)c2)CC1 (stereo not drawn)
Activity (Mus musculus [12]): 100 mg/kg | Activity (Mus musculus [1]): 300 mg/kg | Activity (Mus musculus [2]): 30 mg/kg | Activity (Mus musculus [3]): inactive | Activity (Mus musculus [4]): inactive | Activity (Mus musculus [13]): 30 mg/kg

O=C1CC2(CCc3ccccc3C2)C(=O)N1CN1CCN(CCO)CC1 (stereo not drawn)
Activity (Mus musculus [1]): 100 mg/kg | Activity (Mus musculus [2]): 100 mg/kg | Activity (Mus musculus [27]): 300 mg/kg | Activity (Mus musculus [4]): inactive | Activity (Mus musculus [6]): Non-toxic | Activity (Mus musculus [28]): Non-toxic | Activity (Rattus norvegicus [14]): 25% | Activity (Rattus norvegicus [15]): 25% | Activity (Rattus norvegicus [16]): inactive | Activity (Rattus norvegicus [17]): 25% | Activity (Rattus norvegicus [18]): 50%
